Experimental data pooled from the literature.
Lines come from different studies, so protocols differ.
Target: 3-phosphoinositide-dependent protein kinase 1 (PDPK1, Homo sapiens, UniProt O15530)
Sequence (O15530 1-556, as in one of the studies): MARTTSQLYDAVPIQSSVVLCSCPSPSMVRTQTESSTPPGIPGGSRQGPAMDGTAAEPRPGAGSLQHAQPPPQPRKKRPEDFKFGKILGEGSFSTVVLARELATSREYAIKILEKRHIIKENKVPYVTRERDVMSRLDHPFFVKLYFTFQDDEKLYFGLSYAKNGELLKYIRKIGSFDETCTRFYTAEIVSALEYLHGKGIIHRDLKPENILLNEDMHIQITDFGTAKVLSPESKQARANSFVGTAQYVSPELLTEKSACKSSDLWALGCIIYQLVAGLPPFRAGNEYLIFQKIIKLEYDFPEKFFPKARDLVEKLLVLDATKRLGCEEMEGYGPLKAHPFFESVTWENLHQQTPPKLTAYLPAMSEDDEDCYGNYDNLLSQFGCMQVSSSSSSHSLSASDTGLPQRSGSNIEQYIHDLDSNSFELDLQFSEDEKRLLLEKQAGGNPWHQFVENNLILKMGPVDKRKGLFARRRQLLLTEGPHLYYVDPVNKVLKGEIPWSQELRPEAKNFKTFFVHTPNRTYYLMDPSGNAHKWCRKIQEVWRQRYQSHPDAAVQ

Structure (SMILES) | observed | action | method | tested at | quantity | result
CC(C)S(=O)(=O)c1ccc2nccc(Nc3ccc4sc(C5CCCC5)nc4c3)c2c1 | enzyme activity | inhibitor |  | 1 µM | activity vs control | 118%
COc1ccc2oc(-c3ccc4nc(N)oc4c3)c/c(=N\c3ccccc3NC(=O)CCN)c2c1 | binding |  |  | 1 µM | remaining binding | 100%
Cc1cc(O)c(-c2ccc([C@@H](C)CN(C)C)cc2)c2c1[nH]c(=O)c1sccc12 | enzyme activity | inhibitor |  | 0.1 µM | inhibition | 4.15%
CO[C@@H]1[C@H](N(C)C(=O)c2ccccc2)C[C@H]2O[C@]1(C)n1c3ccccc3c3c4c(c5c6ccccc6n2c5c31)C(=O)NC4 | enzyme activity | inhibitor |  | 1 µM | inhibition | 73%
C1=C/COCc2cc(ccc2OCCN2CCCC2)Nc2nccc(n2)-c2cccc(c2)COC/1 | binding |  |  | 0.1 µM | remaining binding | 100%
CN1CCN(C(=O)c2ccc(NC(=O)Nc3ccc(N(C)c4ccnc(Nc5ccc(CS(C)(=O)=O)cc5)n4)cc3)cc2)CC1 | binding |  |  | 1 µM | remaining binding | 68%
CCCCC(=O)Nc1ccc(-c2ccc3ncn(CCC)c(=O)c3c2)cn1 | binding |  | competition with immobilised ligand | 0.5 µM | remaining binding | 100%
N#Cc1ccc(NC(=O)Nc2ccccc2)cc1 | cell-free assay |  | competition with immobilised ligand | 25 µM | remaining binding | 100%
C=CC(=O)N1CCC([C@@H]2CCNc3c(C(N)=O)c(-c4ccc(Oc5ccccc5)cc4)nn32)CC1 | enzyme activity | inhibitor |  | 1 µM | inhibition | 18%
C[C@H]1CC[C@H](n2c3cnccc3c3cnc(Nc4ccc5c(n4)CCN(C(=O)CO)C5)nc32)CC1 | cell-free assay |  |  | 1 µM | remaining signal | 100%
C#Cc1cnc(Nc2ccnc(CO)c2)nc1Nc1ccccc1S(C)(=O)=NC#N (centres unmarked) | cell-free assay |  |  | 1 µM | remaining signal | 100%
